Measurements taken from ChEMBL document CHEMBL5032515, “Dual Role of Phenyl Amides from Hempseed on BACE 1, PPARγ, and PGC-1α in N2a-APP Cells” (J Nat Prod, 2021).
The source made the active and inactive calls. The calls are words filed in the database; no cut-off is given here.

Columns and labels:
[1] = Permeability of compound assessed as retention time by PAMPA-BBB assay; assay type: ADME
Summary of the method: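 Qualitative PAMPA-BBB. The donor solution was 200 μg/mL (final) in 0.01 M PBS pH 7.4, made from a stock in 50% EtOH. The filter was coated with brain polar lipid plus cholesterol in n-dodecane, and the acceptor held PBS. Plates were incubated 4 h at 37 °C. Donor and acceptor solutions were analysed by UHPLC-UV (200–400 nm) in triplicate, and compounds were identified by retention time.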

N2a [2] = experiment: Antialzheimer activity in mouse N2a-APP cells assessed as reduction of BACE-1 expression at 0.03 to 0.08 uM measured after 48 hrs by RT-qPCR method; assay type: functional, cell-based; details: dose 0.03-0.08 µM
Summary of the method: (§1)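 Mutant APP-overexpressing N2a cells were grown in DMEM with 10% FBS and L-glutamine at 37 °C in 5% CO2. They were seeded in six-well plates at 5 × 10^5/mL (24 h) or 5 × 10^5/2 mL (48 h) and treated at 0.03–0.08 μM. Controls were pioglitazone 14 μM and medium alone. SYBR green qPCR used 20 ng cDNA, GAPDH/18S references and triplicate reactions; 2^−ΔΔCt; mean ± SD, n = 3.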

N2a [3] = experiment: Antialzheimer activity in mouse N2a-APP cells assessed as reduction of BACE-1 expression at 0.03 to 0.08 uM measured after 24 hrs by RT-qPCR method; assay type: functional, cell-based; details: dose 0.03-0.08 µM; summary of the method: as §1
N2a [4] = experiment: Antialzheimer activity in mouse N2a-APP cells assessed as up-regulation of PGC-1alpha expression at 0.03 to 0.08 uM measured after 24 to 48 hrs by RT-qPCR method; assay type: functional, cell-based; details: dose 0.03-0.08 µM, time 24-48 hrs; summary of the method: as §1
N2a [5] = experiment: Cytotoxicity against mouse N2a-APP cells assessed as cell viability at 0.03 to 0.08 uM measured after 24 hrs by MTT assay; assay type: functional, cell-based; details: dose 0.03-0.08 µM
Summary of the method: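 N2a-APP cells were seeded at 1 × 10^4 cells/well and exposed for 24 h to 0.03–0.08 μM, with medium-alone controls. MTT (1 mg/mL) was added for 2 h at 37 °C and the formazan was dissolved in DMSO. Absorbance was read at 570 nm, corrected at 650 nm. Survival is given as % of untreated cells; mean ± SD, one-way ANOVA.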

N2a [6] = experiment: Cytotoxicity against mouse N2a-APP cells assessed as cell viability at 0.03 to 0.08 uM measured after 24 hrs by MTT assay; details: dose 0.03-0.08 µM
N2a [7] = experiment: Antialzheimer activity in mouse N2a-APP cells assessed as increase of […] expression at 0.03 to 0.08 uM measured after 24 hrs by RT-qPCR method; assay type: functional, cell-based; details: dose 0.03-0.08 µM; summary of the method: as §1
N2a [8] = experiment: Antialzheimer activity in mouse N2a-APP cells assessed as increase of […] expression at 0.03 to 0.08 uM measured after 48 hrs by RT-qPCR method; assay type: functional, cell-based; details: dose 0.03-0.08 µM; summary of the method: as §1
N2a [9] = experiment: Antialzheimer activity in mouse N2a-APP cells assessed as effect on […] expression at 0.03 to 0.08 uM measured after 24 to 48 hrs by RT-qPCR method; assay type: functional, cell-based; details: dose 0.03-0.08 µM, time 24-48 hrs; summary of the method: as §1

Compound	Retention_time [1] [min]	Activity (N2a [2])	Activity (N2a [3])	Activity (N2a [4])	Activity (N2a [5])	Activity (N2a [6])	Activity (N2a [7])	Activity (N2a [8])	Activity (N2a [9])
COc1cc(/C=C/C(=O)NCCc2ccc(O)cc2)ccc1O [N-TRANS-FERULOYL TYRAMINE]	28.42								
O=C(/C=C/c1ccc(O)c(O)c1)NCCc1ccc(O)cc1	24.08	Active	Active	Active	inactive	inactive	Active	Active	
O=C(NCCc1ccc(O)cc1)c1cc2cc(O)c(O)cc2c(-c2ccc(O)c(O)c2)c1C(=O)NCCc1ccc(O)cc1	28.07								
O=C(/C=C/c1ccc(O)cc1)NCCc1ccc(O)cc1 [N-P-COUMAROYL TYRAMINE]	27.32				inactive	inactive			inactive
